Calls of active or inactive are those of the source. The rule behind the calls is not given here.
How the values were obtained:
[1] = target: T1, Isochorismate synthase EntC (Escherichia coli K-12) (UniProt P0AEJ2); assay: Noncompetitive inhibition of Escherichia coli K12 IS expressed in Escherichia coli BL21(DE3) by double reciprocal plot in presence of cofactor Mg2+
T1 sequence (whole entry): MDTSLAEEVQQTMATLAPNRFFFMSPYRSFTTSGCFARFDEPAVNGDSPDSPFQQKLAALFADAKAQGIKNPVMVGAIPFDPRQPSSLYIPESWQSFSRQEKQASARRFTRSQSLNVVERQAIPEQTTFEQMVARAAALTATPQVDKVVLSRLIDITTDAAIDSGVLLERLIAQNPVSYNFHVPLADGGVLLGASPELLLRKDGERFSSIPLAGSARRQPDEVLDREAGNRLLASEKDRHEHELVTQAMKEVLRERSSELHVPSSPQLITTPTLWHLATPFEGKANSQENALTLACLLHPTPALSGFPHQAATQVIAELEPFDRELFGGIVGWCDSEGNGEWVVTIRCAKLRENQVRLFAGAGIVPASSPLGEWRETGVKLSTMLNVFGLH
Procedure, shortened: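 IS (75 nM) in an EntB/LDH coupled assay, with NADH loss read at 340 nm, 25 °C. Buffer: 50 mM triethanolamine pH 7.8, 100 μM NADH. Chorismate was held saturating at 200 μM while Mg2+ was varied 5–500 μM. Inhibitor ranged 10 μM–8 mM; the inhibition pattern came from initial rates.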

[2] = target: T1, Isochorismate synthase EntC (Escherichia coli K-12); assay: Competitive inhibition of Escherichia coli K12 IS expressed in Escherichia coli BL21(DE3) using chorismate as substrate by double reciprocal plot
Procedure, shortened: (§1)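 Isochorismate synthase EntC (His-tagged, pET28a, BL21(DE3)) at 75 nM, coupled to excess EntB (2 μM) and 2 units LDH. Read-out was NADH oxidation at 340 nm, 25 °C. Buffer: 50 mM triethanolamine pH 7.8, 1 mM MgCl2 (saturating), 100 μM NADH. Inhibitor ranged 10 μM–8 mM; chorismate ranged 0.5–5 KM. Ki versus chorismate came from initial rates.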

[3] = target: T2, Anthranilate synthase component 1 (Salmonella typhimurium (strain LT2 / SGSC1412 / ATCC 700720), UniProt P00898); assay: Inhibition of Salmonella Typhimurium anthranilate synthase trpE:trpD […] coexpressing stop codon in trpD gene for encoding aminotransferase activity by spectrophotometry for enzyme-inhibitor complex; set-up: species or system Salmonella enterica subsp. enterica serovar Typhimurium
T2 sequence (P00898 whole entry): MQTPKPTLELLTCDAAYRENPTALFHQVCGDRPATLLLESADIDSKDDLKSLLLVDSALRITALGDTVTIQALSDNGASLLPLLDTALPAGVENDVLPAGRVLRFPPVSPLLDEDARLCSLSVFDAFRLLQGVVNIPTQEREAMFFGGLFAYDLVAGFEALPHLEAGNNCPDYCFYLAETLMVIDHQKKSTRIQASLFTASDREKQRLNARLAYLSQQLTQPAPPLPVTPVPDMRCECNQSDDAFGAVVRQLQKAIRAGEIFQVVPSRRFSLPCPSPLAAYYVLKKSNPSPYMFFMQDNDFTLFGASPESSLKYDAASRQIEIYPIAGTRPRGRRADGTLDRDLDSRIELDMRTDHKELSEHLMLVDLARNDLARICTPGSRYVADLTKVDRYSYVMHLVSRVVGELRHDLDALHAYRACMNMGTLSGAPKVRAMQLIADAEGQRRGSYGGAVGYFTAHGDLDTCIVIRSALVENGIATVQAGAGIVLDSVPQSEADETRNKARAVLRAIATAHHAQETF

[4] = target: Aminodeoxychorismate synthase component 1 PabB (Escherichia coli K-12) (UniProt P05041); assay: Competitive inhibition of Escherichia coli K12 ADCS by double reciprocal plot in presence of cofactor Mg2+
Chain of Aminodeoxychorismate synthase component 1 PabB (Escherichia coli K-12) (P05041 whole entry, looked up): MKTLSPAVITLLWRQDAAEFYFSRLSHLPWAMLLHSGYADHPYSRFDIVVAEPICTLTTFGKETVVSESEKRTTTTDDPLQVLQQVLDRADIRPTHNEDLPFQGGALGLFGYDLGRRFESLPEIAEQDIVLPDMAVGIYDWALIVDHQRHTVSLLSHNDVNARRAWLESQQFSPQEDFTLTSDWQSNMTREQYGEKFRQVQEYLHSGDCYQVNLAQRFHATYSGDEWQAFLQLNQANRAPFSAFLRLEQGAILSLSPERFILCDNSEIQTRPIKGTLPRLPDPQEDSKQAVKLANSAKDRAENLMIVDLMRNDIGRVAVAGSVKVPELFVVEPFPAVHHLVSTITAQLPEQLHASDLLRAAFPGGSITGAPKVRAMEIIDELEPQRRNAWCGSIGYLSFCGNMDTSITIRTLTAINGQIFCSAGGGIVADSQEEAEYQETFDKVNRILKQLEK

[5] = target: T3, Anthranilate synthase component 1 (Salmonella typhimurium (strain LT2 / SGSC1412 / ATCC 700720)) (UniProt P00898); assay: Competitive inhibition of Salmonella Typhimurium anthranilate synthase trpE expressed in Escherichia coli BL21(DE3) by double reciprocal plot in presence of cofactor Mg2+; conditions: Salmonella enterica subsp. enterica serovar Typhimurium
T3 sequence (whole entry): T2 sequence (P00898 whole entry)

[6] = target: T4, Isochorismate synthase EntC (Escherichia coli K-12, UniProt P0AEJ2); assay: Inhibition of Escherichia coli K12 IS expressed in Escherichia coli BL21(DE3) by spectrophotometry; procedure, shortened: as §1
T4 sequence (P0AEJ2 whole entry): T1 sequence (whole entry)

[7] = target: T3, Anthranilate synthase component 1 (Salmonella typhimurium (strain LT2 / SGSC1412 / ATCC 700720)); assay: Mixed-type inhibition of Salmonella Typhimurium anthranilate synthase trpE expressed in Escherichia coli BL21(DE3) using chorismate as substrate by double reciprocal plot; conditions: Salmonella enterica subsp. enterica serovar Typhimurium
Procedure, shortened: (§2)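 S. typhimurium anthranilate synthase partial complex (TrpE2TrpG2), 2.2 nM, in a fluorescence assay read at 390 nm emission, 313 nm excitation, 25 °C. Buffer: 100 mM phosphate pH 7.0, 20 mM L-glutamine, 5 mM MgCl2 (saturating). Reactions were started with enzyme. Inhibitor ranged 10 μM–8 mM; chorismate ranged 0.5–5 KM. Ki versus chorismate came from initial rates.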

[8] = target: Aminodeoxychorismate synthase component 1 PabB (Escherichia coli K-12) (UniProt P05041); assay: Competitive inhibition of Escherichia coli K12 ADCS using chorismate as substrate by double reciprocal plot
[9] = target: Anthranilate synthase component 1 (Salmonella typhimurium (strain LT2 / SGSC1412 / ATCC 700720), UniProt P00898); assay: Inhibition of Salmonella Typhimurium anthranilate synthase trpE:trpD […] coexpressing stop codon in trpD gene for encoding aminotransferase activity by spectrophotometry for enzyme-substrate-inhibitor complex; set-up: species or system Salmonella enterica subsp. enterica serovar Typhimurium
[10] = target: Aminodeoxychorismate synthase component 1 PabB (Escherichia coli K-12) (UniProt P05041); assay: Noncompetitive inhibition of Escherichia coli K12 ADCS by double reciprocal plot in presence of cofactor Mg2+
[11] = target: Aminodeoxychorismate synthase component 1 PabB (Escherichia coli K-12) (UniProt P05041); assay: Noncompetitive inhibition of Escherichia coli K12 ADCS using chorismate as substrate by double reciprocal plot
[12] = target: T3, Anthranilate synthase component 1 (Salmonella typhimurium (strain LT2 / SGSC1412 / ATCC 700720)); assay: Noncompetitive inhibition of Salmonella Typhimurium anthranilate synthase trpE expressed in Escherichia coli BL21(DE3) using chorismate as substrate by double reciprocal plot; conditions: Salmonella enterica subsp. enterica serovar Typhimurium; procedure, shortened: as §2

NC(=O)C1(NC(=O)[C@H](CCCNC(=O)c2cccc(OCC(=O)O)c2)NC(=O)c2ccc(Oc3ccccc3)cc2)CCS(=O)(=O)CC1
Activity [1]: Active
Activity [2]: Active
Ki [3]: 570 µM
Activity [4]: Active
Activity [5]: Active
Ki [6]: 170 µM
Activity [7]: Active
Activity [8]: Active
Ki [9]: 1020 µM

CC(C(=O)N[C@@H](CCCNC(=O)c1cccc(OCC(=O)O)c1)C(=O)NCCc1cccc2c1oc1c(CCC(N)=O)cccc12)c1ccc([N+](=O)[O-])cc1 (stereo not given in full)
Activity [1]: Active
Activity [2]: Active
Ki [3]: 250 µM
Activity [4]: Active
Activity [5]: Active
Ki [6]: 190 µM
Activity [7]: Active
Activity [8]: Active
Ki [9]: 110 µM

NC(=O)C1(NC(=O)[C@H](CCCNC(=O)c2cccc(OCC(=O)O)c2)NC(=O)c2ncccc2C(=O)c2ccccc2)CCCCC1
Activity [1]: Active
Activity [2]: Active
Ki [3]: 490 µM
Activity [4]: Active
Activity [5]: Active
Ki [6]: 430 µM
Activity [7]: Active
Activity [8]: Active
Ki [9]: 1080 µM

Cc1ccc(C(=O)N[C@@H](CCCNC(=O)c2cccc(OCC(=O)O)c2)C(=O)N[C@@H](Cc2ccc(C#N)cc2)C(N)=O)c([N+](=O)[O-])c1O
Activity [1]: Active
Activity [2]: Active
Ki [3]: 28 µM
Activity [4]: Active
Activity [5]: Active
Ki [6]: 260 µM
Activity [7]: Active
Activity [8]: Active
Ki [9]: 81 µM

Cc1ccc(C(=O)N[C@@H](CCCNC(=O)c2cccc(OCC(=O)O)c2)C(=O)N[C@@H](Cc2cccc(Cl)c2)C(N)=O)c([N+](=O)[O-])c1O
Activity [1]: Active
Activity [2]: Active
Ki [3]: 41 µM
Activity [5]: Active
Ki [6]: 360 µM
Activity [8]: Active

Cc1ccc(C(=O)N[C@@H](CSCCCNC(=O)c2cccc(OCC(=O)O)c2)C(=O)N[C@@H](Cc2cccc(Cl)c2)C(N)=O)c([N+](=O)[O-])c1O
Activity [1]: Active
Activity [2]: Active
Ki [3]: 96 µM
Activity [4]: Active
Activity [5]: Active
Ki [6]: 150 µM
Activity [7]: Active
Activity [8]: Active

Cc1ccc(C(=O)N[C@@H](CCCCN)C(=O)N[C@@H](Cc2cccc(Cl)c2)C(N)=O)c([N+](=O)[O-])c1O
Activity [1]: Active
Activity [10]: Active
Activity [2]: Active
Ki [3]: 110 µM
Ki [6]: 790 µM
Activity [11]: Active

Cc1ccc(C(=O)N[C@@H](CCCCNC(=O)c2cccc(OCC(=O)O)c2)C(=O)N[C@@H](Cc2cccc(Cl)c2)C(N)=O)c([N+](=O)[O-])c1O
Activity [1]: Active
Activity [2]: Active
Ki [3]: 20 µM
Activity [4]: Active
Activity [5]: Active
Ki [6]: 210 µM
Activity [7]: Active
Activity [8]: Active
Ki [9]: 54 µM

Cc1ccc(C(=O)N[C@@H](C)C(=O)N[C@@H](Cc2cccc(Cl)c2)C(N)=O)c([N+](=O)[O-])c1O
Activity [1]: Active
Activity [10]: Active
Activity [2]: Active
Ki [3]: 200 µM
Activity [12]: Active
Ki [6]: 500 µM
Activity [11]: Active

O=C(O)COc1cccc(C(=O)O)c1
Activity [1]: Active
Activity [2]: Active
Ki [3]: 210 µM
Activity [4]: Active
Activity [5]: Active
Ki [6]: 1300 µM
Activity [7]: Active
Activity [8]: Active
Ki [9]: 550 µM

NC(=O)c1cccc(OCC(=O)O)c1
Activity [1]: Active
Activity [2]: Active
Ki [3]: 760 µM
Activity [4]: Active
Activity [5]: Active
Ki [6]: 2600 µM
Activity [7]: Active
Activity [8]: Active
Ki [9]: 2600 µM

Reference: ChEMBL document CHEMBL1157909, “Targeting multiple chorismate-utilizing enzymes with a single inhibitor: validation of a three-stage design” (J Med Chem, 2010)
